Tested on: 15 base pair duplex DNA
Test: Near-UV circular dichroism / UV absorbance titration of duplex DNA with peptide
Assay type: binding
Conditions: UV absorbance spectra during titration of duplex DNA, room temperature
Outline: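 15 bp duplex DNA at 1.66 µM (typically 1–2 µM) was titrated at room temperature with small additions of a 5 mg/ml peptide stock. UV absorbance was acquired at the same time as the near-UV CD, in a 10 mm cell from 340 to 220 nm, across increasing peptide/DNA molar ratios. Uncorrected spectra show light scattering; zeroed spectra (340 nm) track 260 nm absorbance.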

Turbidity (light scattering) above 310 nm of DNA with peptide: absence of turbidity
Substance: GIGKFLHSAKKFGKAFVGEIMNS-NH2 [Magainin 2 amide]
